# ChEMBL document CHEMBL4196141, “Improved Antibacterial Activity of the Marine Peptide N6 against Intracellular Salmonella Typhimurium by Conjugating with the Cell-Penetrating Peptide Tat11 via a Cleavable Linker” (J Med Chem, 2018)
# Active and inactive are the calls of the source. The rule behind the calls is not given here.
# How the values were obtained:
# [1] = Induction of hemolysis in mouse RBC at 100 uM incubated for 1 hrs at 37 degC; format: cell-based, Erythrocyte; conditions: red blood cells (erythrocytes), read-out: Activity
# Method in brief: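 Fresh mouse erythrocytes were washed three times in 0.9% NaCl, and an 8% suspension was incubated with peptide (2-fold dilutions, 100 to 0.3125 µM) for 1 h at 37 °C. Released hemoglobin was read at 540 nm. 1% Triton X-100 defined 100% lysis; polymyxin served as positive control and NaCl as negative.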
# Salmonella typhimurium [2] = assay: Antibacterial activity against Salmonella typhimurium ATCC 14028 incubated for 16 to 18 hrs at pH 7.2 by broth microdilution method; format: functional, Salmonella enterica subsp. enterica serovar Typhimurium; conditions: Salmonella enterica
# Method in brief: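 Broth microdilution in MH broth. S. Typhimurium ATCC14028 was grown overnight at 37 °C to semi-log phase, pelleted, and diluted to OD600 0.01; final inoculum was 5 × 10^5 CFU/mL. Plates were incubated 16–18 h at 37 °C. MIC is the lowest peptide concentration with no visible growth. Data are in duplicate from at least two independent experiments.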
# Salmonella typhimurium [3] = assay: Antibacterial activity against Salmonella typhimurium ATCC 14028 infected in ICR mouse model of peritonitis assessed as reduction colony forming units in spleen at 1 to 2 umol/kg, ip dosed at 2 hrs post infection and measured after 10 hrs post dose relative to marine peptide N6; format: functional, Salmonella enterica subsp. enterica serovar Typhimurium; parameters: scale not given: the % may be the effect or the level left
# Method in brief: (§1)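 Female ICR mice, six weeks old (six per group), were infected ip with S. Typhimurium ATCC14028 (5 × 10^5 CFU, 0.5 mL). Peptide was given ip at 1, 1.5 or 2 µmol/kg 2 h post-infection. Mice were killed 10 h after treatment, and kidneys and spleens were homogenized in sterile PBS for CFU counts of translocated bacteria. PBS-treated mice served as negative control, ciprofloxacin-treated mice as positive.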
# Salmonella typhimurium [4] = assay: Antibacterial activity against Salmonella typhimurium ATCC 14028 infected in ICR mouse model of peritonitis assessed as mouse survival at 1 umol/kg, ip dosed at 0.5 and 8 hrs post infection and measured daily for 7 days
# Salmonella typhimurium [5] = assay: Antibacterial activity against Salmonella typhimurium ATCC 14028 infected in ICR mouse model of peritonitis assessed as reduction colony forming units in total peritoneal fluids at 1 umol/kg, ip dosed at 2 hrs post infection and measured after 10 hrs post dose; format: functional, Salmonella enterica subsp. enterica serovar Typhimurium
# Method in brief: (§2)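 Six-week-old female ICR mice (six per group) received ip S. Typhimurium ATCC14028 (5 × 10^5 CFU, 0.5 mL). Peptide was given ip 2 h post-infection and mice were killed 10 h after treatment. Peritoneum was lavaged with 5 mL ice-cold PBS and total CFU counted. For intracellular CFU, pelleted cells were treated with 100 µg/mL gentamicin for 1 h at 37 °C, washed, lysed and plated. PBS served as negative control, ciprofloxacin as positive.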
# Salmonella typhimurium [6] = assay: Bactericidal activity against 2 hrs-gentamicin pre-exposed Salmonella typhimurium ATCC 14028 assessed as reduction colony forming units at 20 uM incubated for 10 hrs; format: functional, Salmonella enterica subsp. enterica serovar Typhimurium
# Method in brief: (§3)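 Macrophage protection assay. RAW264.7 cells (5 × 10^4/well, 24 h) were infected with S. Typhimurium ATCC14028 at MOI 10 for 1 h in DMEM/10% FBS, exposed to 100 µg/mL gentamicin for 2 h at 37 °C, and PBS-washed. Peptides in DMEM/10% FBS were added for 10 h. Cells were lysed with 0.1% Triton X-100 and CFU plated; log10 CFU reduction versus untreated cells. Three replicates; two independent experiments; one-way ANOVA with Tukey.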
# [7] = Cytotoxicity in mouse RAW264.7 assessed as cell survival at 100 uM incubated for 8 hrs by MTT assay; format: cell-based; conditions: RAW264.7 cells, read-out: Survival
# Method in brief: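 RAW264.7 cells seeded at 2.5 × 10^4 cells/well, cultured 24 h, then exposed for 8 h to 2-fold dilutions from 100 to 0.625 µM. MTT at 5 mg/mL added for 4 h, formazan dissolved in DMSO, absorbance read at 570 nm. Untreated cells served as control. Samples run in triplicate.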
# Salmonella typhimurium [8] = assay: Antibacterial activity against Salmonella typhimurium ATCC 14028 assessed as time duration for reduction in growth using cathepsin B pre-treated compound at 1 to 2 MIC incubated for 1 to 24 hrs by time kill assay; format: functional, Salmonella enterica subsp. enterica serovar Typhimurium
# Method in brief: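 Time-kill of cathepsin B-pretreated peptide (1 h, 37 °C, pH 5 buffer). Mid-log S. Typhimurium at 10^5 CFU/mL was exposed to 1× and 2× MIC at 37 °C with shaking at 250 rpm. Samples were taken every 2 h, serially diluted and plate-counted. N6 and ciprofloxacin served as controls.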
# Salmonella typhimurium [9] = assay: Bactericidal activity against 2 hrs-gentamicin pre-exposed Salmonella typhimurium ATCC 14028 assessed as reduction colony forming units at 10 uM measured within 9 hrs; format: functional, organism-based; conditions: Salmonella enterica subsp. enterica serovar Typhimurium
# Method in brief: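 RAW264.7 cells in DMEM/10% FBS were infected with S. Typhimurium ATCC14028 at MOI 10 for 1 h, then given 100 µg/mL gentamicin for 2 h at 37 °C and washed. Cells were treated with 10 µM agent for 1, 3, 6, 9 and 12 h, lysed with 0.1% Triton X-100, and surviving intracellular bacteria were serially diluted and plated for CFU.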
# Salmonella typhimurium [10] = assay: Antibacterial activity against Salmonella typhimurium ATCC 14028 using 1 hr cathepsin B pre-treated compound at pH 5 incubated for 16 to 18 hrs at by broth microdilution method; format: functional, Salmonella enterica subsp. enterica serovar Typhimurium; conditions: Salmonella enterica
# Method in brief: (§4)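 Cathepsin B (bovine spleen, 10 µg/mL) was added for 1 h at 37 °C, and the reaction was stopped with 9 volumes of MHB. MIC was then run by broth microdilution (5 × 10^5 CFU/mL, 16–18 h, 37 °C) in medium adjusted to pH 5.0.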
# Salmonella typhimurium [11] = assay: Antibacterial activity against Salmonella typhimurium ATCC 14028 infected in ICR mouse model of peritonitis assessed as mouse survival at 1.5 umol/kg, ip dosed at 0.5 and 8 hrs post infection and measured daily for 7 days
# Salmonella typhimurium [12] = assay: Bactericidal activity against 2 hrs-gentamicin pre-exposed Salmonella typhimurium ATCC 14028 assessed as reduction colony forming units at 20 uM incubated for 10 hrs relative to marine peptide N6; format: functional, Salmonella enterica subsp. enterica serovar Typhimurium; parameters: scale not given: the % may be the effect or the level left; method in brief: as §3
# Salmonella typhimurium [13] = assay: Bactericidal activity against 2 hrs-gentamicin pre-exposed Salmonella typhimurium ATCC 14028 assessed as reduction colony forming units at 50 uM incubated for 10 hrs; format: functional, Salmonella enterica subsp. enterica serovar Typhimurium; method in brief: as §3
# Salmonella typhimurium [14] = assay: Bactericidal activity against 2 hrs-gentamicin pre-exposed Salmonella typhimurium ATCC 14028 assessed as reduction colony forming units at 50 uM incubated for 10 hrs relative to marine peptide N6; format: functional, Salmonella enterica subsp. enterica serovar Typhimurium; parameters: scale not given: the % may be the effect or the level left; method in brief: as §3
# Salmonella typhimurium [15] = assay: Antibacterial activity against Salmonella typhimurium ATCC 14028 infected in ICR mouse model of peritonitis assessed as reduction colony forming units in kidney at 1 to 2 umol/kg, ip dosed at 2 hrs post infection and measured after 10 hrs post dose relative to marine peptide N6; format: functional, Salmonella enterica subsp. enterica serovar Typhimurium; parameters: scale not given: the % may be the effect or the level left; method in brief: as §1
# Salmonella typhimurium [16] = assay: Antibacterial activity against Salmonella typhimurium ATCC 14028 infected in ICR mouse model of peritonitis assessed as reduction colony forming units in intracellular fluids at 1 umol/kg, ip dosed at 2 hrs post infection and measured after 10 hrs post dose; format: functional, Salmonella enterica subsp. enterica serovar Typhimurium; method in brief: as §2
# Salmonella typhimurium [17] = assay: Antibacterial activity against Salmonella typhimurium ATCC 14028 using 1 hr cathepsin B pre-treated compound followed by incubation for 16 to 18 hrs at pH 5 by broth microdilution method; format: functional, Salmonella enterica subsp. enterica serovar Typhimurium; conditions: Salmonella enterica; method in brief: as §4
Structure (SMILES),"hemolysis at 1 h, 100 µM [1] [%]",MIC (Salmonella typhimurium [2]) [µM],Activity (Salmonella typhimurium [3]) [%],Activity (Salmonella typhimurium [4]) [%],Activity (Salmonella typhimurium [5]) [log10CFU],Activity (Salmonella typhimurium [6]) [log10CFU],"viability at 8 h, 100 µM [7] [%]",Time (Salmonella typhimurium [8]),Activity (Salmonella typhimurium [9]),MIC (Salmonella typhimurium [10]) [µM],Activity (Salmonella typhimurium [11]) [%],Activity (Salmonella typhimurium [12]) [%],Activity (Salmonella typhimurium [13]) [log10CFU],Activity (Salmonella typhimurium [14]) [%],Activity (Salmonella typhimurium [15]) [%],Activity (Salmonella typhimurium [16]) [log10CFU],MIC (Salmonella typhimurium [17]) [µM]
CC(C)[C@H](NC(=O)CCCCCN1C(=O)CC(SC[C@H](N)C(=O)N[C@@H](Cc2ccc(O)cc2)C(=O)NCC(=O)N[C@@H](CCCNC(=N)N)C(=O)N[C@@H](CCCCN)C(=O)N[C@@H](CCCCN)C(=O)N[C@@H](CCCNC(=N)N)C(=O)N[C@@H](CCCNC(=N)N)C(=O)N[C@@H](CCC(N)=O)C(=O)N[C@@H](CCCNC(=N)N)C(=O)N[C@@H](CCCNC(=N)N)C(=O)N[C@@H](CCCNC(=N)N)C(=O)O)C1=O)C(=O)N[C@@H](CCCNC(N)=O)C(=O)Nc1ccc(COC(=O)NCC(=O)N[C@@H](Cc2ccccc2)C(=O)N[C@@H](C)C(=O)N[C@@H](Cc2c[nH]c3ccccc23)C(=O)N[C@@H](CC(N)=O)C(=O)N[C@H](C(=O)N[C@H]2CSSC[C@@H](C(=O)N[C@@H](Cc3cnc[nH]3)C(=O)N[C@@H](CCCNC(=N)N)C(=O)N[C@@H](CCCNC(=N)N)C(=O)N[C@@H](C)C(=O)N[C@@H](CC(N)=O)C(N)=O)NC(=O)[C@H](C(C)C)NC(=O)[C@H](CCCNC(=N)N)NC(=O)[C@H](C(C)C)NC(=O)CNC(=O)[C@H](CC(N)=O)NC(=O)[C@H](CCCNC(=N)N)NC(=O)[C@H](Cc3ccc(O)cc3)NC(=O)[C@H](C(C)C)NC2=O)C(C)C)cc1 (stereo partly drawn),4.6,13.6,241,83.3,3.46,2.54,64.3,<=2 hr,Active,1.7,100,98.9,3.29,98.6,241,2.04,3.4
O=C(O)c1cn(C2CC2)c2cc(N3CCNCC3)c(F)cc2c1=O [CIPROFLOXACIN],,,,100,,,,,,,,,,,,,
